# The EternaBench riboswitch data
# System: MS2 coat protein
# Assay: apparent Kd, MS2 coat protein; higher = weaker binding; RNA-MaP array; FMN 200 µM where present
# Outline: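 Stalled E. coli RNA polymerase transcribed the designs on Illumina sequencing-chip clusters. SNAP-549-labelled MS2 coat protein was titrated from 0.7 or 1.5 nM, doubling to 3 µM, without and then with constant ligand, in 100 mM Tris-HCl pH 7.5, 80 mM KCl, 4 mM MgCl2, BSA, DTT, yeast tRNA and Tween-20. Per-cluster binding curves were fitted to green signal normalised to red-channel RNA signal and control-cluster median Fmax. The apparent Kd is the median of the filtered fits.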
# [1] = designed as: OFF switch for flavin mononucleotide, no ligand
# [2] = ligand present: flavin mononucleotide, designed as: OFF switch for flavin mononucleotide
# [3] = designed as: ON switch for flavin mononucleotide, no ligand
# [4] = ligand present: flavin mononucleotide, designed as: ON switch for flavin mononucleotide
Sequence,apparent Kd [1],apparent Kd [2],apparent Kd [3],apparent Kd [4]
CUAUUCCGAGGAUAUACAUGAGGAUCACCCAUGUCGGGCCUCUGGCCUAAGGCCGAAAGUAGAAGGUGGGUUUC,64.6 nM,61.5 nM,–,–
CGUAUACAUGAGGAUCACCCAUGUGAGGAUAUGCUUUAUUAUUAUUAUUAUUAUUGUUGCAGAAGGUACAUUGC,23.5 nM,18.2 nM,–,–
CCGACUUACUAGGAUAUCAGAGUCGAAAGACUCUGAGAAGGAGUAACAUGAGGAUCACCCAUGUGUCCUAUCGG,23.3 nM,77.7 nM,–,–
CACGAUGAUGUAGGAUAUAUACUGGAAUACAGUAUAGAAGGACAUGAGGAUCACCCAUGUUAAGUGCCUCCAAGUAACAUCGUG,17.2 nM,25.4 nM,–,–
CGGCGGAAAGGAUAUGCAGAAAUAUCAAAAUGUGGGCCACGACAUGAGGAUCACCCAUGUAGAAGGUUCAGCCG,15.5 nM,12.7 nM,–,–
GCCAAGCUAGGAUAUACCCAGGGUUUGUUCUCUAACAACACACAUGAGGAUCACCCAUGUAGAAGGAGCCGGGA,38.3 nM,81 nM,–,–
CGGUCGAUGUAAGGAUAUCGACUGGAAUACAGUCGAGAAGGUACAUGAGGAUCACCCAUGUAAACCUAUAAUAAAUAACGACCG,11.7 nM,14.4 nM,–,–
AUUACAAUUUUAUACAUGAGGAUCACCCAUGUUAUAAGUCAUGAGGAUAUGGUAUUGUAGUUAUUCCAGAAGGCAUUUAGCUAA,–,–,8.75 nM,7.64 nM
UCACGGUAUGUAGGAUAUGCAUAGCAUUGCUAUGCAGAAGGACAUGAGGAUCACCCAUGUAUGUAUUCCAUACUAAUCCCGUGG,5.57 nM,5.66 nM,–,–
UUAGUCAUGUGACGUGUUGACAUUCCAGAAGGGCCACAUGAGGAUCACCCAUGUCGAAGAAACAGGCAGGAUAUGGACCAAUGG,–,–,43 nM,11.2 nM
UUUCAGCAAGGAUAUACGGGCUGUGCUUUUCAUUUCUUACAACAUGAGGAUCACCCAUGUAGAAGGUGCAUCUU,72.5 nM,111 nM,–,–
GCUUAGUAAGGAUAUUCACCGAUAAACAUGAGGAUCACCCAUGUCAUGUACCGUCGCCCGGAAGAAGGUACAGGCU,49.6 nM,44.9 nM,–,–
AAAAGCUCAGGAUAUACGGUCUGUUGUUGAAAAAGUAAAAAACAUGAGGAUCACCCAUGUAGAAGGGAGCGAAA,67.3 nM,159 nM,–,–
UUAUUUAGUGUGAGGAUAUGCUGGUCGAUAGAUCAGCAGAAGGCACAUGAGGAUCACCCAUGUAAUAUAUUAAA,58.9 nM,248 nM,–,–
GUAACAUGAGGAUCACCCAUGUCGUGCUAGAUGAGUUCUGGUGAGGAUAUACAUGGUAAAUAACUGUAGAAGGCGCUGGGUACA,–,–,132 nM,105 nM
AUCCGCUCGUCAGGAUAUACGUCACUGCGUCAGCAGUGUGGUAAGAUCACAUGAGGAUCACCCAUGUAGAAGGGACGAGCUGAU,13.6 nM,276 nM,–,–
AGUAUGCACGCAGGAUAUACAUGAGGAUCACCCAUGUGGAACAGUGUAGUAUUAGUUGAUCCUCAGUAGAAGGGCGGUCGAAAU,82.5 nM,55.6 nM,–,–
GGAUCGAUAGUGAGGAUAUACCACUGGAUACAGUGGUAGAAGGCACAUGAGGAUCACCCAUGUCCUAACGAUCC,20.6 nM,99.4 nM,–,–
AUCAGCUUGACAGGAUAUGCAUGUCAACGAAAGUUGACAAUCUUAAUAACAUGAGGAUCACCCAUGUAGAAGGGUCGAGCUGAU,17.4 nM,19.9 nM,–,–
ACGCAGCUAGGUGAGGAUAUCGGUGGUAAAACAUGAGGAUCACCCAUGUCCGAAGCUCGGACUUCCGAGAAGGCGCCCGGCUGCA,–,–,122 nM,15.7 nM
